The values that follow come from PMC8829933 (ACS Omega, 2022).

SMILES strings stand for the structures.

The target of experiment [1] is HIV-1 IN (WT) (Human immunodeficiency virus type 1 group M subtype B, UniProt P12497). Kind of experiment: HTRF-based integration assay of IN catalytic activity. The class given is biochemical. Summed up: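 Full-length HIV-1 IN and LEDGF/p75 cofactor (6xHis- and Flag-tagged, expressed in E. coli BL21(DE3)) catalyse integration of donor viral DNA, 5′-Cy5-labelled, into acceptor target DNA, 5′-biotinylated and bound by streptavidin-europium. The integration product is read as time-resolved FRET between the two fluorophores, with test compound present.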

Experiment [2] addresses HIV-1 IN A128T (Human immunodeficiency virus type 1 group M subtype B, UniProt P12497, A1275T). Nature of the experiment: HTRF-based integration assay against drug-resistant IN. The class given is biochemical. (In TR-FRET formats the signal depends on donor and acceptor labels being close together.)
Experiment [3] has as its target HIV-1 IN H171T (Human immunodeficiency virus type 1 group M subtype B, UniProt P12497, H1318T). The description is as above. The class given is biochemical.
The target of experiment [4] is HIV-1 IN G140S/Q148H (Human immunodeficiency virus type 1 group M subtype B, UniProt P12497, G1287S/Q1295H). Described as above. The class given is biochemical.
In experiment [5] the test system is HIV-1. The note with it: reported in the literature; ref [30],[41],[58],[60]−[69]; cited from earlier work.

The term IC50 denotes the midpoint of a concentration-inhibition curve. Read a low IC50 as higher potency. For `CC(C)(C)OC(=O)N1CCC(C(=O)N[C@@H](Cc2ccc3ccccc3c2)C(=O)O)(c2ccccc2)CC1` [Compound 14e], the IC50 in experiment [1] (IC50, inhibitory activity against IN, Table 2, WT IN) came out at 90.4 ± 4.72 µM; in experiment [2], 86.8 ± 2.98 µM; in experiment [3], 114 ± 9.79 µM; in experiment [4] it was 103 ± 3.12 µM. In addition, the “fold higher potency than compound 12” value in experiment [1] (IN catalytic activity in vitro, relative to 12) is “fourfold”.
Take `Cc1nc2c(c(C)c(C)n2Cc2cnn(C)c2)c(-c2ccc(Cl)cc2)c1[C@H](OC(C)(C)C)C(=O)O` [STP0404]: in experiment [5], the “selectivity against HIV-1 (therapeutic index)” value is reported as > 24,000.
